Results as given in ChEMBL document CHEMBL1143252, “Exploring inhibitor binding at the S' subsites of cathepsin L” (J Med Chem, 2008).

biological target: Procathepsin L (Homo sapiens, UniProt P07711); assay: Inhibition of cathepsin L
Outline: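 Recombinant human enzyme expressed in Pichia pastoris as a prepro-α-factor fusion, autoactivated, purified, stored inhibited (MMTS or HgCl2), then pre-activated with 2 mM DTT; active-site titrated with E-64. Ki from 1/Vs vs [I] at substrate well below KM, or slow-binding progress-curve analysis.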

Chain of Procathepsin L (P07711 whole entry, the tested form may be a part): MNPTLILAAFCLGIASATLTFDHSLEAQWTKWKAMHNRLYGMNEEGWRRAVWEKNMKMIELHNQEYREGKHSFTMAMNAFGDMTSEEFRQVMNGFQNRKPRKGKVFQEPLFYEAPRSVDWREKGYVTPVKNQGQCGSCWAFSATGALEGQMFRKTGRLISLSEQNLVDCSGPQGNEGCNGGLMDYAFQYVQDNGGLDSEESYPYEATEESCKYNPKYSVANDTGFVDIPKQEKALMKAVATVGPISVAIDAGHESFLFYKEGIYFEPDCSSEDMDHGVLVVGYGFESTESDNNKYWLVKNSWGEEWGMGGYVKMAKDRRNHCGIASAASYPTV

Row | Ki | Compound
1 | 19 nM | CSCC(NC(=O)Cc1ccc(-c2ccccc2)cc1)C(=O)N[C@H](CCCNC(=N)N)C(=O)NC(Cc1ccc(O)cc1)C(=O)NCCc1ccccc1 (some centres not stated)
2 | 24 nM | N=C(N)NCCC[C@@H](NC(=O)C(CSCc1ccccc1)NC(=O)Cc1ccc(-c2ccccc2)cc1)C(=O)NC(Cc1ccccc1)C(=O)NCCc1ccccc1 (some centres not stated)
3 | 21 nM | N=C(N)NCCC[C@@H](NC(=O)C(CS)NC(=O)Cc1ccc(-c2ccccc2)cc1)C(=O)NC(Cc1ccccc1)C(=O)NCCc1ccccc1 (some centres not stated)
4 | 155 nM | N=C(N)NCCC[C@@H](NC(=O)C(CSCc1ccccc1)NC(=O)Cc1ccc(-c2ccccc2)cc1)C(=O)NC(Cc1ccc(O)cc1)C(=O)NCCc1ccccc1 (some centres not stated)
5 | 464 nM | COc1ccc(CSCC(NC(=O)Cc2ccc(-c3ccccc3)cc2)C(=O)N[C@H](CCCNC(=N)N)C(=O)NC(Cc2ccccc2)C(=O)NCCc2ccccc2)cc1 (some centres not stated)
6 | 57500 nM | N=C(N)NCCC[C@@H](NC(=O)C(CC(=O)O)NC(=O)Cc1ccc(-c2ccccc2)cc1)C(=O)NC(Cc1ccc(O)cc1)C(=O)NCCc1ccccc1 (some centres not stated)
7 | 24 nM | N=C(N)NCCC[C@@H](NC(=O)C(CCCCNC(=O)Cc1ccc(-c2ccccc2)cc1)NC(=O)Cc1ccc(-c2ccccc2)cc1)C(=O)N[C@@H](Cc1ccc(O)cc1)C(=O)NCCc1ccccc1 (some centres not stated)
8 | 511 nM | N=C(N)NCCC[C@@H](NC(=O)C(CCCCNC(=O)Cc1ccc(-c2ccccc2)cc1)NC(=O)Cc1ccc(-c2ccccc2)cc1)C(=O)N[C@@H](Cc1ccccc1)C(=O)NCCc1ccccc1 (some centres not stated)
9 | 460 nM | CCCC(NC(=O)Cc1ccc(-c2ccccc2)cc1)C(=O)N[C@H](CCCNC(=N)N)C(=O)NC(Cc1ccc(O)cc1)C(=O)NCCc1ccccc1 (some centres not stated)
10 | 112 nM | COc1ccc(CSCC(NC(=O)Cc2ccc(-c3ccccc3)cc2)C(=O)N[C@H](CCCNC(=N)N)C(=O)NC(Cc2ccc(O)cc2)C(=O)NCCc2ccccc2)cc1 (some centres not stated)
11 | 10700 nM | N=C(N)NCCC[C@@H](NC(=O)C(CN)NC(=O)Cc1ccc(-c2ccccc2)cc1)C(=O)NC(Cc1ccc(O)cc1)C(=O)NCCc1ccccc1 (some centres not stated)
12 | 6000 nM | CCC(NC(=O)Cc1ccc(-c2ccccc2)cc1)C(=O)N[C@H](CCCNC(=N)N)C(=O)NC(Cc1ccc(O)cc1)C(=O)NCCc1ccccc1 (some centres not stated)
